The results in this text go back to publication PMC8158801 (ACS Omega, 2021).

Each structure is given as a SMILES string.

Assay [1] relates to mouse myelogenous leukemia (M-NFS-60) cell line. Nature of the assay: Cytotoxic activity, MTT cell viability assay, M-NFS-60. The class given is cell-based. The arrangement: unit not given beside the values. The following applies: n = 3, reference standard. The essentials: (§1)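 The defatted alcoholic root extract was tested at 4–500 μg/mL, with cisplatin as the reference standard, in an MTT cell-viability assay. Viability is expressed as % of untreated control. IC50 was derived by linear regression. Each point was run in triplicate and reported as mean ± SD.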
In general terms: Formazan colour is commonly taken as a measure of viable cells.

The test system of assay [2] is Human hepatocellular carcinoma (HepG2) cell line. Nature of the assay: Cytotoxic activity, MTT cell viability assay, HepG2. It counts as cell-based. Further details: unit not given beside the values. The following applies: n = 3, reference standard. In short, it runs like this:
as §1

For the compound `N.N.[Cl][Pt][Cl]` [cisplatin], in assay [1], the “IC50 against M-NFS-60 cell line (unit not given)” value is recorded as 8.37 ± 0.25. In assay [2], the “IC50 against HepG2 cell line (unit not given)” value is reported as 3.25 ± 1.4.
